The values that follow come from ChEMBL document CHEMBL4402549, “Benzothiazole-Based LRRK2 Inhibitors as Wnt Enhancers and Promoters of Oligodendrocytic Fate” (J Med Chem, 2020).

Active and inactive are the calls of the source. The rule behind the calls is not given here.

Data set [1] concerns the target T1, Leucine-rich repeat serine/threonine-protein kinase 2 (Homo sapiens, UniProt Q5S007). The data set is described as follows: Inhibition of wild type human GST-tagged LRRK2 (970 to 2527 residues) expressed in baculovirus expression system assessed as reduction in ADP formation at 10 uM using LRRKtide as substrate measured after 1 hr in presence of ATP by Adapta assay relative to control. Summed up: (§1)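 Fluorescence immunoassay detecting ADP formed by the kinase reaction. Each compound screened at a single fixed concentration of 10 µM and reported as percent inhibition.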

The target in data set [2] is T1, Leucine-rich repeat serine/threonine-protein kinase 2. The data set is described as follows: Inhibition of wild type human GST-tagged LRRK2 (970 to 2527 residues) expressed in baculovirus expression system assessed as reduction in ADP formation using LRRKtide as substrate measured after 1 hr in presence of ATP by Adapta assay. The gist of the method:
(§2)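 Fluorescence immunoassay detecting ADP formed in the kinase reaction. Dose-response run at ten concentrations per compound in two independent experiments. IC50 given ± standard deviation.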

Data set [3] deals with Leucine-rich repeat serine/threonine-protein kinase 2 (Homo sapiens), Q5S007 [G2019S]. The data set is described as follows: Inhibition of human GST-tagged LRRK2 G2019S mutant (970 to 2527 residues) expressed in baculovirus expression system assessed as reduction in ADP formation at 10 uM using LRRKtide as substrate measured after 1 hr in presence of ATP by Adapta assay relative to control. The gist of the method: as §1
Leucine-rich repeat serine/threonine-protein kinase 2 (Homo sapiens), Q5S007 [G2019S], sequence (Q5S007 whole entry G2019S, the tested form may be a part): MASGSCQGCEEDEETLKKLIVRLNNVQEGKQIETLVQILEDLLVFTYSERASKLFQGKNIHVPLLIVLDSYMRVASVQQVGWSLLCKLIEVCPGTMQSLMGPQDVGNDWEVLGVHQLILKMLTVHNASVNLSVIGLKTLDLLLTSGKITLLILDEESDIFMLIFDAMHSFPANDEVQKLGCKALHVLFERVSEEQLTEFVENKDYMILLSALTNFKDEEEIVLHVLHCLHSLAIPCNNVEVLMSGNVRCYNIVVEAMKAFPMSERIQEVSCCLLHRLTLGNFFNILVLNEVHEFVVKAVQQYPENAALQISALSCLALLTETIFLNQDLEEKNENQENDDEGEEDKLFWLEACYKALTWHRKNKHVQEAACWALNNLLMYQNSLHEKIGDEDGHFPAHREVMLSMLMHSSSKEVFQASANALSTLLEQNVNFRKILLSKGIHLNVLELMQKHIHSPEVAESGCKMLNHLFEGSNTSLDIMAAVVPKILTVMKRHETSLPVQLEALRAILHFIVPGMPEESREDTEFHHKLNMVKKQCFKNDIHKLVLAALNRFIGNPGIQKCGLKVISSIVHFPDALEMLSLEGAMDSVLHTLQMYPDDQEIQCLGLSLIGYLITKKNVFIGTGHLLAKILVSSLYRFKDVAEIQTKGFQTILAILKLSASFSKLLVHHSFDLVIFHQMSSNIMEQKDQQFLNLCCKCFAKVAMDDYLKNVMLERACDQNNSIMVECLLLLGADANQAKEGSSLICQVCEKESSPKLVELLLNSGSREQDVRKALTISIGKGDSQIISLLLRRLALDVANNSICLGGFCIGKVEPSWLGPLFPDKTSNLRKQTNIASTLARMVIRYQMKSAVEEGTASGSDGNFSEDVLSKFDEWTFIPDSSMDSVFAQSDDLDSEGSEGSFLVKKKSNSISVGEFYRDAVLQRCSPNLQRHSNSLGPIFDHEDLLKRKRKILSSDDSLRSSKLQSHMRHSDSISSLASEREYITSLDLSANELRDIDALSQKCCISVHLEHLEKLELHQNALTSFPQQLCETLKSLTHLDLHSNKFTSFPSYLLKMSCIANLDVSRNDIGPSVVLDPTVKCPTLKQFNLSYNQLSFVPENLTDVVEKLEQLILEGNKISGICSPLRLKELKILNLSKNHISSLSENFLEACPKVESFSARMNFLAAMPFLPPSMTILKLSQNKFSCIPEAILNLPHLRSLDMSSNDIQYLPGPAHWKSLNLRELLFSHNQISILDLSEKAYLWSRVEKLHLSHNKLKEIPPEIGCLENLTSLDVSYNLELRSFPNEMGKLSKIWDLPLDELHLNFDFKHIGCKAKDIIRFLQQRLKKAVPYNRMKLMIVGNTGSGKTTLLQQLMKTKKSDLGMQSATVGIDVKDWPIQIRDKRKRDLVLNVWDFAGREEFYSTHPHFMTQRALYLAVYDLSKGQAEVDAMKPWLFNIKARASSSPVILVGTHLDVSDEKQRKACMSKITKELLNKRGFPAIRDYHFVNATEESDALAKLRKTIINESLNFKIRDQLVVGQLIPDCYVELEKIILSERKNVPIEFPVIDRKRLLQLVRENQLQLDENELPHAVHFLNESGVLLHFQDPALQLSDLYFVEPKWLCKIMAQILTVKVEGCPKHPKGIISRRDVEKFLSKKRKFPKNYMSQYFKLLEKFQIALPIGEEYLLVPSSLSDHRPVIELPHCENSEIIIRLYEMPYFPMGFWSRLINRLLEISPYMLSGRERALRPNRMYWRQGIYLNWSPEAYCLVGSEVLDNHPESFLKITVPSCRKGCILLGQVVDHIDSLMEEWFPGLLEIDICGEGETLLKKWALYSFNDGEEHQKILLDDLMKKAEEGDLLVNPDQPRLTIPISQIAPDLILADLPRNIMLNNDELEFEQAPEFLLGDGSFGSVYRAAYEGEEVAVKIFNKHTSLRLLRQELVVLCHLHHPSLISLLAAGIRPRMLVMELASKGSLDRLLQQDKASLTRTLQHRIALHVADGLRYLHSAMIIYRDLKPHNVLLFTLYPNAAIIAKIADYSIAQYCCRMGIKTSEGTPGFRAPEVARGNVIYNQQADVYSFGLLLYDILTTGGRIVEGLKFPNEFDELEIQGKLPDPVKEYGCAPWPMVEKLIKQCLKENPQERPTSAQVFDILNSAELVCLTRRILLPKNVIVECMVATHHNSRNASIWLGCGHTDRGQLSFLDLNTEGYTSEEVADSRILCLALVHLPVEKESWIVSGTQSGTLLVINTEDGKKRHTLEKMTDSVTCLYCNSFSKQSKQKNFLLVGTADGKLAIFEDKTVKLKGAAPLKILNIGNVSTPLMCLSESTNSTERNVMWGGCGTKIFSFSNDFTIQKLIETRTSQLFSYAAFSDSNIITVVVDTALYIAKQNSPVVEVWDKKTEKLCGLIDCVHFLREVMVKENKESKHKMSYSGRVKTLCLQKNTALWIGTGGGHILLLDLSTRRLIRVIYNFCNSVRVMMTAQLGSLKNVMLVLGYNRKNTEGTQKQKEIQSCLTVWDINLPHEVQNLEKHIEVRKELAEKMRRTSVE

The target in data set [4] is Leucine-rich repeat serine/threonine-protein kinase 2 (Homo sapiens, UniProt Q5S007, G2019S). The data set is described as follows: Inhibition of human GST-tagged LRRK2 G2019S mutant (970 to 2527 residues) expressed in baculovirus expression system assessed as reduction in ADP formation using LRRKtide as substrate measured after 1 hr in presence of ATP by Adapta assay. The gist of the method: as §2
Leucine-rich repeat serine/threonine-protein kinase 2 (Homo sapiens, UniProt Q5S007, G2019S), sequence (Q5S007 whole entry G2019S, the tested form may be a part): as above

The nature of data set [5]: Permeability of compound in PBS/EtOH buffer (7:3) at 100 ul and pH 7.4 after 2 hrs and 30 mins by UV plate reader based PAMPA-BBB assay. Type of data set: ADME. The following applies: read-out: permeability. Summed up:
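PAMPA-BBB using porcine brain lipid membrane; in vitro permeability (Pe) determined alongside ten commercial drugs whose reported Pe values validated the assay; compounds classed CNS+ from Pe.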
A general note: The PAMPA barrier holds no transporters, so it reflects passive diffusion.

Data set [6] concerns the target T1, Leucine-rich repeat serine/threonine-protein kinase 2. The data set is described as follows: Inhibition of LRRK2 in human iPSC derived neuronal progenitor cells stably expressing TCF/LEF luciferase reporter gene assessed as modulation of Wnt/beta-catenin signaling pathway by measuring TCF/LEF dependent beta-catenin mediated transcriptional activity at 1 uM measured after 24 hrs in presence of Wnt3a by Steady-Glo luciferase assay relative to control. The gist of the method:
(§3)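 TCF/LEF luciferase reporter assay in human cells stimulated with Wnt3a supplied as Wnt3a-expressing cell conditioned medium; compounds at fixed 1 or 10 µM. Reporter activity expressed as fold increase over DMSO vehicle.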
Background: A reporter such as luciferase makes a cellular process visible.

Data set [7] has the same target. The data set is described as follows: Inhibition of LRRK2 in human iPSC derived neuronal progenitor cells stably expressing TCF/LEF luciferase reporter gene assessed as modulation of Wnt/beta-catenin signaling pathway by measuring TCF/LEF dependent beta-catenin mediated transcriptional activity at 10 uM measured after 24 hrs in presence of Wnt3a by Steady-Glo luciferase assay relative to control. Summed up: as §3

Data set [8] shares this target. The data set is described as follows: Inhibition of LRRK2 in human iPSC derived neuronal progenitor cells stably expressing TCF/LEF luciferase reporter gene assessed as modulation of Wnt/beta-catenin signaling pathway by measuring TCF/LEF dependent beta-catenin mediated transcriptional activity measured after 24 hrs in presence of Wnt3a by Steady-Glo luciferase assay relative to control. Summed up:
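TCF/LEF luciferase reporter activity measured with Wnt3a supplied as conditioned medium from Wnt3a-expressing cells. Compounds screened at 1 and 10 µM. For dose curves, serial dilutions spanned 0.01–20.00 µM, with each concentration repeated eight times. Values are fold increase over DMSO vehicle (average ± SD for the curves).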

Data set [9] is filed under the species Mus musculus. The data set is described as follows: Induction of neurogenesis in C57/BL6 mouse neural stem cells derived neurospheres isolated from adult ventricular-subventricular zone assessed as increase in neurosphere size at 1 to 5 uM measured after 4 days in presence of FGF or EGF by bright field microscopy analysis. It counts as functional. Summed up:
(§4)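 Primary neurospheres from adult mouse V-SVZ neural stem and progenitor cells, cultured 4 days with FGF and EGF and compound at 1 or 5 µM; DMSO vehicle control, PF06447475 as reference LRRK2 inhibitor. Proliferation read as total neurosphere area per bright-field field by ImageJ macro, expressed relative to DMSO (=100); 6 fields per triplicate, three independent experiments, mean ± SEM.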

Data set [10] is described as follows: Induction of neurogenesis in C57/BL6 mouse neural stem cells derived neurospheres isolated from adult ventricular-subventricular zone assessed as increase in total area of neurosphere at 1 to 5 uM measured after 4 days in presence of FGF or EGF by bright field microscopy analysis relative to control. Type of data set: functional. The gist of the method: as §4

The species named for data set [11] is Mus musculus. The data set is described as follows: Induction of neurogenesis in C57/BL6 mouse neuronal progenitor cells derived neurospheres isolated from adult ventricular-subventricular zone assessed as increase in neurosphere size at 1 to 5 uM measured after 4 days in presence of FGF or EGF by bright field microscopy analysis. It counts as functional. The gist of the method: as §4

In data set [12] the target is Leucine-rich repeat serine/threonine-protein kinase 2 (Mus musculus) (UniProt Q5S006). The data set is described as follows: Inhibition of LRRK2 in C57/BL6 mouse neural stem cells derived neurospheres isolated from adult ventricular-subventricular zone assessed as differentiation of neurospheres forming CNPase positive oligodendrocytes at 1 uM treated for 6 days and measured on day 7 by bisbenzimide staining based confocal microscopy. The gist of the method:
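Dissociated adult V-SVZ neurosphere cells plated on poly-ornithine/fibronectin and cultured 6 days without mitogens with compound at 1 µM, PF-475 reference, DMSO control; fixed day 7. Immunostained for CNPase (oligodendrocytes), β3-tubulin, GFAP, bisbenzimide nuclei; confocal counts of positive cells as % of total; 4 fields per triplicate, two independent experiments, mean ± SEM.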

Data set [13] has the same target. The data set is described as follows: Inhibition of LRRK2 in C57/BL6 mouse neural stem cells derived neurospheres isolated from adult ventricular-subventricular zone assessed as reduction in Rab10 phosphorylation at 10 uM using Rab10 as substrate measured after 7 days in presence of mitogens by Western blot analysis. Summed up: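 Neurosphere cultures from adult mouse SVZ (2 male mice) grown 7 days with mitogens, treated with compound at 10 µM or DMSO. Cell pellets immunoblotted with monoclonal anti-phospho-Rab10 (T73); p-Rab10 quantified over three experiments, mean ± SEM.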

The target of data set [14] is T1, Leucine-rich repeat serine/threonine-protein kinase 2. The data set is described as follows: Inhibition of LRRK2 in human iPSC derived neuronal progenitor cells stably expressing TCF/LEF luciferase reporter gene assessed as increase in AXIN2 mRNA expression in absence of Wnt3a by TaqMan probe based RT-PCR analysis.
Data set [15] shares this target. The data set is described as follows: Inhibition of LRRK2 in human iPSC derived neuronal progenitor cells stably expressing TCF/LEF luciferase reporter gene assessed as increase in AXIN2 mRNA expression in presence of Wnt3a by TaqMan probe based RT-PCR analysis.
Data set [16] deals with Leucine-rich repeat serine/threonine-protein kinase 2 (Mus musculus) (UniProt Q5S006). The data set is described as follows: Inhibition of LRRK2 in C57/BL6 mouse neural stem cells derived neurospheres isolated from adult ventricular-subventricular zone assessed as increase in neurosphere proliferation at 1 uM measured after 4 days presence of FGF or EGF by bright field microscopy analysis.
Leucine-rich repeat serine/threonine-protein kinase 2 (Mus musculus), sequence (Q5S006 whole entry): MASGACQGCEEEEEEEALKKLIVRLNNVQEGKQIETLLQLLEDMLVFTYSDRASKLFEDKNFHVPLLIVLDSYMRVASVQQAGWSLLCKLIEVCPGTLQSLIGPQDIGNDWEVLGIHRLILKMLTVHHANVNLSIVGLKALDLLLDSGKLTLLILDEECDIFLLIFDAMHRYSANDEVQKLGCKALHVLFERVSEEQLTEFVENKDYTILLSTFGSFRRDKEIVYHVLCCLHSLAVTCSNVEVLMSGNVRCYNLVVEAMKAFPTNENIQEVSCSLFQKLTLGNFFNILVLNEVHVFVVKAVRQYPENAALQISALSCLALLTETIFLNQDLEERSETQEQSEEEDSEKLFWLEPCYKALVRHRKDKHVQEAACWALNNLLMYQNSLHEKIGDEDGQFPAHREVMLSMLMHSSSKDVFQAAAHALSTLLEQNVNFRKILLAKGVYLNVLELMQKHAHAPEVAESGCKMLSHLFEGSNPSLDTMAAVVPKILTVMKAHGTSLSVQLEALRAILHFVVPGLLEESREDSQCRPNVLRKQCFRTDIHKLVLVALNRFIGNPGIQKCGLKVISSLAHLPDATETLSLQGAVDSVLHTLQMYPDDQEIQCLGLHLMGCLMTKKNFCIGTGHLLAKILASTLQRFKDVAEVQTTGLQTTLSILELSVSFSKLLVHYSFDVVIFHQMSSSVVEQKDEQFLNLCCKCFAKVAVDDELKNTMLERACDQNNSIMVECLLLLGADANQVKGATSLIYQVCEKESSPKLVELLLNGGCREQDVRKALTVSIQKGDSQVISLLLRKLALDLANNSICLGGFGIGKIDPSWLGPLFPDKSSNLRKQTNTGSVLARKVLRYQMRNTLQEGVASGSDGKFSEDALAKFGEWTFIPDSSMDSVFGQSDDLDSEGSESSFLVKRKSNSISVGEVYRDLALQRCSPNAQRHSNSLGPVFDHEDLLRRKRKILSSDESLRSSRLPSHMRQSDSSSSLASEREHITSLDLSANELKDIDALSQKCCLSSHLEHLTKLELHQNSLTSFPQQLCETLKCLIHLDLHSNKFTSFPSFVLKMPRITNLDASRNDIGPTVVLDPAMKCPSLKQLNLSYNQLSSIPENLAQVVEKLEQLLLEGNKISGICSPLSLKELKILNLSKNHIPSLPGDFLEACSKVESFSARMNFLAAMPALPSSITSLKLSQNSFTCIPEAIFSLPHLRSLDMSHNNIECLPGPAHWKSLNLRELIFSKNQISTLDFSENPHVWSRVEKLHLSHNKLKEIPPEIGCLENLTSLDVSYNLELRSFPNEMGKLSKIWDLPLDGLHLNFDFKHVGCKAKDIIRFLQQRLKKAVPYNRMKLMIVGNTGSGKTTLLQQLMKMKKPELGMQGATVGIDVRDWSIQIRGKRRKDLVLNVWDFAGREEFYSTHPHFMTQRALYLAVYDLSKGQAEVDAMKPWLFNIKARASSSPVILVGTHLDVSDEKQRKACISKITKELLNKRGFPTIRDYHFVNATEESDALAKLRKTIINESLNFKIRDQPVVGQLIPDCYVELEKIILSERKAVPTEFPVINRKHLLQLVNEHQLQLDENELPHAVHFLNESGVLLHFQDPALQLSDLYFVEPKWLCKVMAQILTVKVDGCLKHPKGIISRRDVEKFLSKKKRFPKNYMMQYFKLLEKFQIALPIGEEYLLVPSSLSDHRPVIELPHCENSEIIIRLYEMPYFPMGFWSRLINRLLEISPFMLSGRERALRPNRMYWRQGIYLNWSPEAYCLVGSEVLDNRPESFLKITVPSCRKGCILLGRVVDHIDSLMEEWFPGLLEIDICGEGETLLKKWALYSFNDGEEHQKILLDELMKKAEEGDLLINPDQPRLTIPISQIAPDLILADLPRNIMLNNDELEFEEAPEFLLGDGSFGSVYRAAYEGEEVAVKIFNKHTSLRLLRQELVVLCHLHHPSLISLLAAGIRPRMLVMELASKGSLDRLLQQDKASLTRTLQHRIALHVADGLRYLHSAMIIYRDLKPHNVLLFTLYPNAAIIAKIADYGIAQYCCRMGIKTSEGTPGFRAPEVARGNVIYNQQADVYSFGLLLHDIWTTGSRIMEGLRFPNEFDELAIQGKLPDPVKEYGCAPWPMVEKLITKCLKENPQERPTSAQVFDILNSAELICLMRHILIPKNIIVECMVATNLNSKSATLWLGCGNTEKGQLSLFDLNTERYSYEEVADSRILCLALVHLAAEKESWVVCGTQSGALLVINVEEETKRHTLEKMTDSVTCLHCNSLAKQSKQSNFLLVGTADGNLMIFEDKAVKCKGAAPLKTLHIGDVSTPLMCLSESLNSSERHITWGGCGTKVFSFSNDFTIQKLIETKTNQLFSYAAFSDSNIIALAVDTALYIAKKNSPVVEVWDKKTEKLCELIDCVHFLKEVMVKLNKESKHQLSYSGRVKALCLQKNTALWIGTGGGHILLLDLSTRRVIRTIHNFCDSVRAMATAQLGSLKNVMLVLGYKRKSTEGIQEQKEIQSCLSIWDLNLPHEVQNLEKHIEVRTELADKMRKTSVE

Data set [17] addresses T1, Leucine-rich repeat serine/threonine-protein kinase 2. The data set is described as follows: Inhibition of wild-type human partial length LRRK2 (H970 to E2527 residues) expressed in mammalian expression system at 10 uM by Kinomescan method relative to control.

T1 sequence (Q5S007 whole entry, the tested form may be a part): as the sequence (Q5S007 whole entry G2019S, the tested form may be a part) above, with S2019G counted along it

With `O=C(Nc1nc2ccc(Br)cc2s1)c1ccc(N2CCOCC2)cc1`, the inhibition (usually the relative decrease from the control value, in per cent) in data set [1] was 75%; in [3], 70%; in data set [8], “Dose-dependent effect”. The IC50 (in general, the point on the concentration scale where inhibition reaches its midpoint) amounted to 510 nM in [2] and 260 nM in data set [4]. Besides, the Papp at 2.5 h in data set [5] worked out at 4.2 ×10⁻⁶ cm/s. The fold change (FC) in data set [6] was 1.25; in data set [7] it was 2; in data set [10] it was 1.8 - 2.4. The result in [9] and in [11] was Active. Further, the inhibition entry in [12], in data set [13], in data set [15] and in data set [16] was “Active” throughout. Also, the inhibition entry in data set [14] is “inactive”.

Regarding `O=C(Nc1nc2c(Cl)cccc2s1)c1ccc(N2CCOCC2)cc1`, in [1], the inhibition was 32%.

As to `O=C(Nc1nc2ccc(C(F)(F)F)cc2s1)c1ccc(N2CCOCC2)cc1`, the inhibition came to 51% in data set [1] and 69% in data set [3]. In addition, the values for the IC50 in [2] and in data set [4] were 2270 nM and 280 nM, respectively.

With `O=C(Nc1nc2ccccc2s1)c1ccc(N2CCOCC2)cc1`, the inhibition in [1] was 75%; in data set [3], 85%; in data set [8] it was “Dose-dependent effect”; in [17], < 35%. In addition, the half-maximal inhibitory concentration (IC50) in data set [4] was found to be 370 nM. The fold change (FC) was 3.25 in data set [6], 2.2 in data set [7] and 1.8 - 2.4 in data set [10]. For the same molecule, the result in data set [9] and in data set [11] was Active. Also, the inhibition entry in data set [12], in [13], in [15] and in [16] was “Active” in each case. The inhibition entry in data set [14] was “inactive”.

On to `Cc1cnc(-c2cnc(NCCNc3ccc(C#N)cn3)nc2-c2ccc(Cl)cc2Cl)[nH]1`, for which the inhibition entry in [8] is “Dose-dependent effect”.

As for `Cc1cccc2sc(NC(=O)c3ccc(N4CCOCC4)cc3)nc12`, the inhibition in [1] came to 18%.

In the case of `O=C(CCCC(=O)c1ccccc1)Nc1nc2ccc(F)cc2s1`, in data set [1], the inhibition turned out to be 11%.

As for `COc1ccc2nc(NC(=O)c3ccc(N4CCOCC4)cc3)sc2c1`, the inhibition stood at 73% in data set [1] and 93% in [3]. Moreover, the 50% inhibitory concentration (IC50) in data set [4] was found to be 440 nM.

For `CS(=O)(=O)c1ccc2nc(NC(=O)c3ccc(N4CCOCC4)cc3)sc2c1`, the inhibition in data set [1] came out at 77%.

Turning to `Cc1cc(-c2ccc3nc(Nc4ccccc4)nn3c2)cc(C)c1O`, the half-inhibitory concentration (IC50) in [2] and in data set [4] was 20 nM in each case.

With `N#Cc1cccc(-c2c[nH]c3ncnc(N4CCOCC4)c23)c1`, the outcome in data set [9] and in data set [11] was Active. The “fold change (FC)” value in data set [10] is 1.8 - 2.4.

`Cc1ccc2nc(NC(=O)c3ccc(N4CCOCC4)cc3)sc2c1`: the inhibition in data set [1] turned out to be 61%; in data set [3], 71%. Further, the IC50 in [2] was determined as 480 nM. The fold change (FC) in data set [6] was 1.76; in data set [7], 1.79.

As for `COc1ccc2cc(C(=O)Nc3nc4ccc(F)cc4s3)ccc2c1`, the inhibition in [1] was determined as 16%.

For the molecule `O=C(Nc1nc2ccc(F)cc2s1)c1ccccc1`, the inhibition in data set [1] is 81%; in [3] it was 79%; in data set [8], “Dose-dependent effect”. The half-inhibitory concentration (IC50) in data set [2] and in [4] was 520 nM throughout. The Papp at 2.5 h in [5] was 15 ×10⁻⁶ cm/s. Moreover, the fold change (FC) was 1.43 in [6], 2.29 in data set [7] and 1.8 - 2.4 in data set [10]. The outcome in [9] and in data set [11] was Active. For the same molecule, the inhibition entry in [14] was “inactive”. Moreover, the inhibition entry in [15] was “Active”.

Regarding `CCOc1ccc2nc(NC(=O)c3ccc(N4CCOCC4)cc3)sc2c1`, the results for the inhibition in [1] and in data set [3] were 80% and 85%, respectively. Moreover, the half-inhibitory concentration (IC50) in [2] stood at 300 nM.

`CCOC(=O)c1ccc2nc(NC(=O)c3ccc(N4CCOCC4)cc3)sc2c1`: the inhibition in data set [1] came to 22%.

On to `O=C(Nc1nc2ccc(F)cc2s1)c1ccc(N2CCOCC2)cc1`, for which the results for the inhibition in data set [1], in data set [3] and in [8] were 66%, 55% and “Dose-dependent effect”, respectively. Also, the results for the 50% inhibitory concentration (IC50) in [2] and in data set [4] were 170 nM and 180 nM, respectively. Also, the fold change (FC) was 1.58 in data set [6], 2 in data set [7] and 1.8 - 2.4 in [10]. The outcome in [9] and in data set [11] was Active. In data set [14], the inhibition result is “inactive”. The inhibition result in data set [15] is “Active”.

Regarding `O=C(Nc1nc2ccc(Cl)cc2s1)c1ccc(N2CCOCC2)cc1`, the figures for the inhibition in data set [1] and in data set [3] were 60% and 50%, respectively. In [2], the 50% inhibitory concentration (IC50) was 370 nM.

On to `CC(C)c1ccc2nc(NC(=O)c3ccc(N4CCOCC4)cc3)sc2c1`, for which the figures for the inhibition in data set [1] and in data set [3] were 48% and 70%, respectively. Also, the IC50 in [2] amounted to 3490 nM; in [4] it was 1120 nM. Besides, in data set [5], the Papp at 2.5 h is 4.3 ×10⁻⁶ cm/s. Also, the fold change (FC) in data set [6] is 1.19; in [7], 1.22.

`O=C(Nc1nc2ccc(F)cc2s1)c1ccc(Cl)cc1`: the inhibition in data set [1] turned out to be 68%; in data set [3] it was 67%. The concentration for half-maximal inhibition (IC50) in [2] turned out to be 4460 nM; in [4], 5640 nM.

With `CCCOc1ccc2nc(NC(=O)c3ccc(N4CCOCC4)cc3)sc2c1`, the inhibition in data set [1] was 13%.
